Values belong to the compound of their own block, whether it stands above or below them.
Experiments:
[1] = molecular target: Aldo-keto reductase family 1 member B1 (Rattus norvegicus, UniProt P07943); assay: Inhibitory concentration to aldose reductase (ALR-2) obtained from rat lens
Rattus norvegicus [2] = species on record: Rattus norvegicus; assay: Effect of the treatment on day 21 with ophthalmic solution (3%) on development of nuclear cataract in severely galactosemic rats; type: functional
Outline: (§1)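 Sprague Dawley albino rats (45-55 g), 15 per group of equal average body weight, fed 50% D-galactose diet with ad libitum food and water. Eyedrops given four times daily in the precorneal region, starting 1 day before the switch to galactose chow. Vehicle controls were run on galactose and on normal diet. Lenses were checked by slit-lamp after 1% atropine mydriasis, and animals with nuclear cataract (central white opacity) were counted.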

Rattus norvegicus [3] = species on record: Rattus norvegicus; assay: Effect of the treatment on day 13 with ophthalmic solution (3%)on development of nuclear cataract in severely galactosemic rats; type: functional; outline: as §1
Rattus norvegicus [4] = species on record: Rattus norvegicus; assay: Effect of the treatment on day 14 with ophthalmic solution (3%)on development of nuclear cataract in severely galactosemic rats; type: functional; outline: as §1
Rattus norvegicus [5] = species on record: Rattus norvegicus; assay: Effect of the treatment on day 16 with ophthalmic solution (3%)on development of nuclear cataract in severely galactosemic rats; type: functional; outline: as §1
Rattus norvegicus [6] = species on record: Rattus norvegicus; assay: Effect of the treatment on day 18 with ophthalmic solution (3%)on development of nuclear cataract in severely galactosemic rats; type: functional; outline: as §1
Rattus norvegicus [7] = species on record: Rattus norvegicus; assay: Effect of the treatment on day 17 with ophthalmic solution (3%)on development of nuclear cataract in severely galactosemic rats; type: functional; outline: as §1
Rattus norvegicus [8] = species on record: Rattus norvegicus; assay: Effect of the treatment on day 20 with ophthalmic solution (3%)on development of nuclear cataract in severely galactosemic rats; type: functional; outline: as §1
Rattus norvegicus [9] = species on record: Rattus norvegicus; assay: Effect of the treatment on day 15 with ophthalmic solution (3%)on development of nuclear cataract in severely galactosemic rats; type: functional; outline: as §1
Rattus norvegicus [10] = species on record: Rattus norvegicus; assay: Effect of the treatment on day 11 with ophthalmic solution (3%)on development of nuclear cataract in severely galactosemic rats; type: functional; outline: as §1
Rattus norvegicus [11] = species on record: Rattus norvegicus; assay: Effect of the treatment on day 12 with ophthalmic solution (3%)on development of nuclear cataract in severely galactosemic rats; type: functional; outline: as §1
Rattus norvegicus [12] = species on record: Rattus norvegicus; assay: Effect of the treatment on day 19 with ophthalmic solution (3%)on development of nuclear cataract in severely galactosemic rats; type: functional; outline: as §1
Rattus norvegicus [13] = species on record: Rattus norvegicus; assay: Effect of the treatment on day 18 with ophthalmic solution (1%)on development of nuclear cataract in severely galactosemic rats; type: functional; outline: as §1
Rattus norvegicus [14] = species on record: Rattus norvegicus; assay: Effect of the treatment on day 20 with ophthalmic solution (1%)on development of nuclear cataract in severely galactosemic rats; type: functional; outline: as §1
Rattus norvegicus [15] = species on record: Rattus norvegicus; assay: Effect of the treatment on day 12 with ophthalmic solution (1%)on development of nuclear cataract in severely galactosemic rats; type: functional; outline: as §1
Rattus norvegicus [16] = species on record: Rattus norvegicus; assay: Effect of the treatment on day 15 with ophthalmic solution (1%)on development of nuclear cataract in severely galactosemic rats; type: functional; outline: as §1
Rattus norvegicus [17] = species on record: Rattus norvegicus; assay: Effect of the treatment on day 14 with ophthalmic solution (1%)on development of nuclear cataract in severely galactosemic rats; type: functional; outline: as §1
Rattus norvegicus [18] = species on record: Rattus norvegicus; assay: Effect of the treatment on day 16 with ophthalmic solution (1%)on development of nuclear cataract in severely galactosemic rats; type: functional; outline: as §1
Rattus norvegicus [19] = species on record: Rattus norvegicus; assay: Effect of the treatment on day 11 with ophthalmic solution (1%)on development of nuclear cataract in severely galactosemic rats; type: functional; outline: as §1
Rattus norvegicus [20] = species on record: Rattus norvegicus; assay: Effect of the treatment on day 21 with ophthalmic solution (1%) on development of nuclear cataract in severely galactosemic rats; type: functional; outline: as §1
Rattus norvegicus [21] = species on record: Rattus norvegicus; assay: Effect of the treatment on day 13 with ophthalmic solution (1%)on development of nuclear cataract in severely galactosemic rats; type: functional; outline: as §1
Rattus norvegicus [22] = species on record: Rattus norvegicus; assay: Effect of the treatment on day 17 with ophthalmic solution (1%)on development of nuclear cataract in severely galactosemic rats; type: functional; outline: as §1
Rattus norvegicus [23] = species on record: Rattus norvegicus; assay: Effect of the treatment on day 19 with ophthalmic solution (1%)on development of nuclear cataract in severely galactosemic rats; type: functional; outline: as §1

Structure (SMILES): O=C(O)CN/N=c1\n(Cc2ccc(Cl)cc2)c2ccccc2n1C(=O)C(=O)O
- IC50 [1]: 10 µM

Structure (SMILES): O=C(O)CN/N=c1\n(Cc2ccc(Br)cc2F)c2ccccc2n1C(=O)C(=O)O
- IC50 [1]: 12.5 µM

Structure (SMILES): O=C(O)CN/N=c1\n(Cc2ccccc2)c2ccccc2n1C(=O)C(=O)O
- IC50 [1]: 4.5 µM

Structure (SMILES): O=C(O)Cn1nc2n(Cc3ccc(F)cc3)c3ccccc3n2c(=O)c1=O
- IC50 [1]: 4.58 µM

Structure (SMILES): CCCn1c2ccccc2n2c(=O)c(=O)n(CC(=O)O)nc12
- IC50 [1]: 37.2 µM

Structure (SMILES): Cc1ccc(Cn2c3ccccc3n3c(=O)c(=O)n(CC(=O)O)nc23)cc1
- IC50 [1]: 13.3 µM

Structure (SMILES): CC(C)OC(=O)Cn1nc2n(Cc3ccccc3)c3ccccc3n2c(=O)c1=O
- Nuclear cataract (Rattus norvegicus [2]): 40%
- Nuclear cataract (Rattus norvegicus [3]): 10%
- Nuclear cataract (Rattus norvegicus [4]): 10%
- Nuclear cataract (Rattus norvegicus [5]): 10%
- Nuclear cataract (Rattus norvegicus [6]): 40%
- Nuclear cataract (Rattus norvegicus [7]): 10%
- Nuclear cataract (Rattus norvegicus [8]): 40%
- Nuclear cataract (Rattus norvegicus [9]): 10%
- Nuclear cataract (Rattus norvegicus [10]): 0%
- Nuclear cataract (Rattus norvegicus [11]): 10%
- Nuclear cataract (Rattus norvegicus [12]): 40%

Structure (SMILES): O=C(O)Cn1nc2n(Cc3ccc(Cl)cc3)c3ccccc3n2c(=O)c1=O
- IC50 [1]: 4.15 µM

Structure (SMILES): O=C(O)CN/N=c1\n(CC(=O)O)c2ccccc2n1C(=O)C(=O)O
- IC50 [1]: 236 µM

Structure (SMILES): O=C(O)Cn1nc2n(Cc3ccccc3)c3ccccc3n2c(=O)c1=O
- Nuclear cataract (Rattus norvegicus [2]): 50%
- Nuclear cataract (Rattus norvegicus [3]): 0%
- IC50 [1]: 0.36 µM
- Nuclear cataract (Rattus norvegicus [4]): 10%
- Nuclear cataract (Rattus norvegicus [5]): 10%
- Nuclear cataract (Rattus norvegicus [6]): 40%
- Nuclear cataract (Rattus norvegicus [7]): 10%
- Nuclear cataract (Rattus norvegicus [8]): 50%
- Nuclear cataract (Rattus norvegicus [9]): 10%
- Nuclear cataract (Rattus norvegicus [10]): 0%
- Nuclear cataract (Rattus norvegicus [11]): 0%
- Nuclear cataract (Rattus norvegicus [12]): 40%

Structure (SMILES): O=C(O)CN/N=c1\n(Cc2ccc(F)cc2)c2ccccc2n1C(=O)C(=O)O
- IC50 [1]: 14.8 µM

Structure (SMILES): Cn1c2ccccc2n2c(=O)c(=O)n(CC(=O)O)nc12
- IC50 [1]: 24.8 µM

Structure (SMILES): O=C(O)Cc1nnc2n(Cc3ccccc3)c3ccccc3n2c1=O
- IC50 [1]: 5.44 µM

More lines, main results first:

- IC50 [1]: 4.42 µM
Structure (SMILES): O=C(O)Cn1nc2n(Cc3ccc(F)c(F)c3)c3ccccc3n2c(=O)c1=O

- IC50 [1]: 44.5 µM
Structure (SMILES): COc1ccc(Cn2/c(=N\NCC(=O)O)n(C(=O)C(=O)O)c3ccccc32)cc1

- IC50 [1]: 109 µM
Structure (SMILES): Cn1/c(=N\NCC(=O)O)n(C(=O)C(=O)O)c2ccccc21

- IC50 [1]: 4.47 µM
Structure (SMILES): O=C(O)Cn1nc2n(Cc3ccc(Br)cc3F)c3ccccc3n2c(=O)c1=O

- IC50 [1]: 2.63 µM
Structure (SMILES): O=C(O)CN/N=c1\n(Cc2ccc(C(F)(F)F)cc2)c2ccccc2n1C(=O)C(=O)O

- IC50 [1]: 35.9 µM
Structure (SMILES): O=C(O)Cc1nnc2nc3ccccc3n2c1O

- IC50 [1]: 23.9 µM
Structure (SMILES): O=C(O)Cn1nc2n(Cc3ccc(C(F)(F)F)cc3)c3ccccc3n2c(=O)c1=O

- IC50 [1]: 17 µM
Structure (SMILES): Cn1c2ccccc2n2c(=O)c(CC(=O)O)nnc12

- IC50 [1]: 9.72 µM
Structure (SMILES): O=C(O)CN/N=c1\n(Cc2ccc(F)c(F)c2)c2ccccc2n1C(=O)C(=O)O

- IC50 [1]: 42.6 µM
Structure (SMILES): COc1ccc(Cn2c3ccccc3n3c(=O)c(=O)n(CC(=O)O)nc23)cc1

- IC50 [1]: 13.5 µM
Structure (SMILES): O=C(O)Cn1nc2n(CC(=O)O)c3ccccc3n2c(=O)c1=O

- IC50 [1]: 45.9 µM
Structure (SMILES): Cc1ccc(Cn2/c(=N\NCC(=O)O)n(C(=O)C(=O)O)c3ccccc32)cc1

- IC50 [1]: 46.5 µM
Structure (SMILES): CCCn1/c(=N\NCC(=O)O)n(C(=O)C(=O)O)c2ccccc21

- IC50 [1]: 0.05 µM
Structure (SMILES): COc1ccc2c(C(=S)N(C)CC(=O)O)cccc2c1C(F)(F)F [TOLRESTAT]
- Nuclear cataract (Rattus norvegicus [13]): 43%
- Nuclear cataract (Rattus norvegicus [14]): 47%
- Nuclear cataract (Rattus norvegicus [2]): 0%
- Nuclear cataract (Rattus norvegicus [15]): 0%
- Nuclear cataract (Rattus norvegicus [16]): 32%
- Nuclear cataract (Rattus norvegicus [17]): 23%
- Nuclear cataract (Rattus norvegicus [3]): 0%
- Nuclear cataract (Rattus norvegicus [4]): 0%
- Nuclear cataract (Rattus norvegicus [18]): 32%
- Nuclear cataract (Rattus norvegicus [19]): 0%
- Nuclear cataract (Rattus norvegicus [20]): 47%
- Nuclear cataract (Rattus norvegicus [5]): 0%
- Nuclear cataract (Rattus norvegicus [6]): 0%
- Nuclear cataract (Rattus norvegicus [7]): 0%
- Nuclear cataract (Rattus norvegicus [8]): 0%
- Nuclear cataract (Rattus norvegicus [21]): 0%
- Nuclear cataract (Rattus norvegicus [22]): 32%
- Nuclear cataract (Rattus norvegicus [9]): 0%
- Nuclear cataract (Rattus norvegicus [10]): 0%
- Nuclear cataract (Rattus norvegicus [23]): 43%
- Nuclear cataract (Rattus norvegicus [11]): 0%
- Nuclear cataract (Rattus norvegicus [12]): 0%
